Test results published in EPA's CvTdb concentration-time database.
One block for each compound: values may come before it.

Experiments:
[1] = test system: Rat; assay: concentration in brain after dosing; conditions: 864 h; dosed: Perfluorodecanoic acid; 10 mg/kg; oral; Male; Harlan Sprague Dawley
[2] = test system: Rat; assay: concentration in liver after dosing; conditions: 1 h; dosed: Perfluorodecanoic acid; 10 mg/kg; oral; Female; Harlan Sprague Dawley
[3] = test system: Rat; assay: concentration in liver after dosing; conditions: 24 h; dosed: Perfluorodecanoic acid; 10 mg/kg; oral; Female; Harlan Sprague Dawley
[4] = test system: Rat; assay: concentration in kidney after dosing; conditions: 3360 h; dosed: Perfluorodecanoic acid; 10 mg/kg; oral; Male; Harlan Sprague Dawley
[5] = test system: Rat; assay: concentration in plasma after dosing; conditions: dosed: Perfluorodecanoic acid, 2 mg/kg, iv, Male, F344
[6] = test system: Rat; assay: concentration in plasma after dosing; conditions: 2 h; dosed: Di-n-butyl phthalate; 100 mg/kg; oral; Male; Sprague-Dawley
[7] = test system: Rat; assay: concentration in plasma after dosing; conditions: 3 h; dosed: Di-n-butyl phthalate; 100 mg/kg; oral; Male; Sprague-Dawley
[8] = test system: Rat; assay: concentration in plasma after dosing; conditions: 5 min; dosed: Di-n-butyl phthalate; 20 mg/kg; iv; Male; Sprague-Dawley
[9] = test system: Rat; assay: concentration in plasma after dosing; conditions: dosed: dichloroacetic acid, 40 mg/kg, oral, Female, Harlan Sprague Dawley
[10] = test system: Rat; assay: concentration in plasma after dosing; conditions: dosed: dichloroacetic acid, 100 mg/kg, oral, Male, F344
[11] = test system: human; assay: concentration in plasma after dosing; negative times count back from the end of exposure; conditions: dosed: trichloroethylene, 100 ppm, inhalation, duration: 4 hr, person, during exposure
How it was run: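 Concentration-versus-time or amount-versus-time points were compiled from published in vivo toxicokinetic studies and from two structured collections. The studies were found by PubMed searching, classifier screening and manual review. Points were mostly digitised from plot screenshots with WebPlotDigitizer, otherwise copied from tables, and kept in the reported units. Dose, route, subject details and medium were curated by hand from each paper, and sampling and analytical methods follow each source and were often unreported.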

[12] = test system: Rat; assay: concentration in plasma after dosing; conditions: 5 h; dosed: Wyeth-14643; 1.0 mg/kg; oral; Male; Sprague-Dawley
[13] = test system: Rat; assay: concentration in plasma after dosing; conditions: dosed: Wyeth-14643, 5.0 mg/kg, oral, Male, Sprague-Dawley
[14] = test system: Rat; assay: concentration in plasma after dosing; conditions: 1 h; dosed: Wyeth-14643; 2.0 mg/kg; iv; Male; Sprague-Dawley
[15] = test system: Rat; assay: concentration in heart after dosing; conditions: 40 min; dosed: Bis 2-Chloroethoxy Methane; 20 mg/kg; iv; Male; F344
[16] = test system: Rat; assay: concentration in plasma after dosing; conditions: 1 h; dosed: Bis 2-Chloroethoxy Methane; 20 mg/kg; iv; Male; F344
[17] = test system: Rat; assay: concentration in brain after dosing; conditions: 12 h; dosed: Fluorotelomer alcohol 8+2; 80 mg/kg; oral; Female; Harlan Sprague Dawley
[18] = test system: Rat; assay: concentration in brain after dosing; conditions: 12 h; dosed: Fluorotelomer alcohol 8+2; 80 mg/kg; oral; Female; Harlan Sprague Dawley; remark: listed apart in the source
[19] = test system: Rat; assay: concentration in liver after dosing; conditions: 12 h; dosed: Fluorotelomer alcohol 8+2; 80 mg/kg; oral; Female; Harlan Sprague Dawley
[20] = test system: Rat; assay: concentration in kidney after dosing; conditions: 6 h; dosed: Fluorotelomer alcohol 8+2; 24 mg/kg; oral; Male; Harlan Sprague Dawley
[21] = test system: Rat; assay: concentration in plasma after dosing; conditions: dosed: Fluorotelomer alcohol 8+2, 24 mg/kg, oral, Male, Harlan Sprague Dawley
[22] = test system: Rat; assay: concentration in plasma after dosing; conditions: 5 min; dosed: Fluorotelomer alcohol 8+2; 12 mg/kg; iv; Male; F344
[23] = test system: Rat; assay: concentration in kidney after dosing; conditions: 1 h; dosed: Fluorotelomer alcohol 8+2; 24 mg/kg; oral; Male; Harlan Sprague Dawley
[24] = test system: Rat; assay: concentration in plasma after dosing; conditions: dosed: Fluorotelomer alcohol 8+2, 12 mg/kg, iv, Male, F344
[25] = test system: Rat; assay: concentration in liver after dosing; conditions: 8 h; dosed: Thiodiglycolic Acid; 20 mg/kg; iv; Female; Harlan Sprague Dawley
[26] = test system: Rat; assay: concentration in liver after dosing; conditions: 4 h; dosed: Thiodiglycolic Acid; 20 mg/kg; iv; Female; Harlan Sprague Dawley
[27] = test system: Rat; assay: concentration in heart after dosing; conditions: 6.667 h; dosed: Thiodiglycolic Acid; 20 mg/kg; iv; Female; Harlan Sprague Dawley
[28] = test system: Rat; assay: concentration in heart after dosing; conditions: 20 min; dosed: Thiodiglycolic Acid; 20 mg/kg; iv; Female; F344
[29] = test system: Rat; assay: concentration in heart after dosing; conditions: 10 min; dosed: Thiodiglycolic Acid; 20 mg/kg; iv; Male; F344
[30] = test system: Rat; assay: concentration in liver after dosing; conditions: 3 h; dosed: Thiodiglycolic Acid; 20 mg/kg; iv; Female; Harlan Sprague Dawley
[31] = test system: Rat; assay: concentration in thymus after dosing; conditions: 2 h; dosed: Thiodiglycolic Acid; 20 mg/kg; iv; Female; Harlan Sprague Dawley
[32] = test system: Rat; assay: concentration in thymus after dosing; conditions: 10 h; dosed: Thiodiglycolic Acid; 20 mg/kg; iv; Female; Harlan Sprague Dawley
[33] = test system: Rat; assay: concentration in plasma after dosing; conditions: 4 h; dosed: Thiodiglycolic Acid; 20 mg/kg; iv; Male; Harlan Sprague Dawley
[34] = test system: Rat; assay: concentration in plasma after dosing; conditions: 2 h; dosed: Thiodiglycolic Acid; 20 mg/kg; iv; Female; Harlan Sprague Dawley
[35] = test system: Rat; assay: concentration in plasma after dosing; conditions: 12 h; dosed: Primidone; 30 mg/kg; oral; Female; F344
[36] = test system: Rat; assay: concentration in plasma after dosing; conditions: 1.5 h; dosed: Primidone; 30 mg/kg; oral; Female; F344

SMILES: O=C(O)C(F)(F)C(F)(F)C(F)(F)C(F)(F)C(F)(F)C(F)(F)C(F)(F)C(F)(F)C(F)(F)F [Perfluorodecanoic acid]
concentration in brain [1]: 867 ng/g | concentration in liver [2]: 48000 ng/g | concentration in liver [3]: 138000 ng/g | concentration in kidney [4]: 866 ng/g | concentration in plasma ([5]; 1 h): 5930 ng/mL | concentration in plasma ([5]; 528 h): 2060 ng/mL | concentration in plasma ([5]; 3360 h): 272 ng/mL

SMILES: CCCCOC(=O)c1ccccc1C(=O)O [Mono-n-butyl phthalate]
concentration in plasma [6]: 1290 ng/mL | concentration in plasma [7]: 6970 ng/mL | concentration in plasma [8]: 38500 ng/mL

SMILES: O=C(O)C(Cl)Cl [dichloroacetic acid]
concentration in plasma ([9]; 2 min): 704 ng/mL | concentration in plasma ([9]; 1 h): 7020 ng/mL | concentration in plasma ([10]; 5 min): 20900 ng/mL | concentration in plasma ([10]; 2 h): 57500 ng/mL | concentration in plasma ([11]; -1 h): 5 ng/mL | concentration in plasma ([11]; -2 h): 4 ng/mL | concentration in plasma ([11]; -3 h): 5 ng/mL

concentration in plasma [12]: 118 ng/mL | concentration in plasma ([13]; 5 min): 1330 ng/mL | concentration in plasma ([13]; 8 h): 155 ng/mL | concentration in plasma [14]: 2190 ng/mL
SMILES: Cc1cccc(Nc2cc(Cl)nc(SCC(=O)O)n2)c1C

SMILES: ClCCOCOCCCl [Bis 2-Chloroethoxy Methane]
concentration in heart [15]: 6920 ng/g | concentration in plasma [16]: 1320 ng/mL

concentration in brain [17]: 164 ng/g | concentration in brain [18]: 571 ng/g | concentration in liver [19]: 434 ng/g | concentration in kidney [20]: 366 ng/g | concentration in plasma ([21]; 0.25 h): 176 ng/mL | concentration in plasma ([21]; 24 h): 3.78 ng/mL | concentration in plasma [22]: 24300 ng/mL | concentration in kidney [23]: 1520 ng/g | concentration in plasma ([24]; 0.5 h): 1220 ng/mL | concentration in plasma ([24]; 9 h): 19.6 ng/mL
SMILES: OCCC(F)(F)C(F)(F)C(F)(F)C(F)(F)C(F)(F)C(F)(F)C(F)(F)C(F)(F)F [Fluorotelomer alcohol 8+2]

SMILES: O=C(O)CSCC(=O)O [Thiodiglycolic Acid]
concentration in liver [25]: 940 ng/g | concentration in liver [26]: 3490 ng/g | concentration in heart [27]: 308 ng/g | concentration in heart [28]: 3600 ng/g | concentration in heart [29]: 8260 ng/g | concentration in liver [30]: 3470 ng/g | concentration in thymus [31]: 2180 ng/g | concentration in thymus [32]: 254 ng/g | concentration in plasma [33]: 615 ng/mL | concentration in plasma [34]: 1400 ng/mL

SMILES: CCC1(c2ccccc2)C(=O)NC(=O)NC1=O [Phenobarbital]
concentration in plasma [35]: 930 ng/mL | concentration in plasma [36]: 380 ng/mL
